The source of these data is ChEMBL document CHEMBL3351227, “Solving the supply of resveratrol tetramers from Papua New Guinean rainforest anisoptera species that inhibit bacterial type III secretion systems” (J Nat Prod, 2014).

Active and inactive are the calls of the source. The rule behind the calls is not given here.

For experiment [1], the system named is Yersinia pseudotuberculosis YPIII. The experiment can be described thus: Antimicrobial activity against Yersinia pseudotuberculosis YPIII PIB102-Elux at 364 uM by spectrophotometry. It counts as functional.
Experiment [2] is described as follows: Inhibition of YopE in Yersinia pseudotuberculosis YPIII PIB102-Elux measured after 3 hrs 15 mins by luminescent reporter-gene assay. A digest of the protocol:
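Strain was grown on LB agar with 25 μg/mL chloramphenicol for 48 h at 26 °C, then in BHI with chloramphenicol for 12−16 h at 26 °C. It was diluted to OD620 0.2, then 1 in 4 into Ca2+-depleted BHI (5 mM EGTA, 20 mM MgCl2). Compounds were tested at 10–100 μM. Incubation was 1 h at 26 °C, 3 h at 37 °C, then 15 min at 26 °C. Luminescence was read after adding 0.1% decanal, and IC50 was interpolated from dose–response.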

Experiment [3] in a line: Inhibition of YopH in Yersinia pseudotuberculosis YPIII PIB102-Elux using p-nitrophenyl phosphate as substrate measured after 3 hrs 15 mins by phosphatase enzyme assay. A digest of the protocol:
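Same YopE-reporter culture and incubation, with Ca2+-depleted BHI and compounds at 10–100 μM. Before decanal addition, an aliquot went into pNPP (12.5 mM in 20 mM MES pH 5.0, 0.8 mM DTT). This was incubated 15 min at 37 °C, stopped with NaOH and read at 405 nm. IC50 was interpolated from dose–response curves. Bacteria in BHI with 2.5 mM Ca2+ were the negative control.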

For `Oc1ccc([C@@H]2c3c(O)cc(O)cc3[C@@H]3c4c(cc(O)cc4[C@H]2[C@@H]2c4cc(O)cc5c4[C@@H](c4cc(O)cc(O)c4[C@H]2c2ccc(O)cc2)[C@H](c2ccc(O)cc2)O5)O[C@H]3c2ccc(O)cc2)cc1`, the result in experiment [1] was inactive. Besides, the IC50 (in general, the midpoint of a concentration-inhibition curve) was 8.8 µM in experiment [2] and 2.9 µM in experiment [3].

On to `CN[C@@H]1[C@H](O[C@H]2[C@H](O[C@H]3[C@H](O)[C@@H](O)[C@H](N=C(N)N)[C@@H](O)[C@@H]3N=C(N)N)O[C@@H](C)[C@]2(O)C=O)O[C@@H](CO)[C@H](O)[C@H]1O` [STREPTOMYCIN], for which the IC50 in experiment [2] was 38 µM; in experiment [3], 31 µM.

As for `OC[C@H]1O[C@@H](Oc2cc3c4c(c2)[C@@H]([C@@H]2c5cc(O)cc6c5[C@@H](c5cc(O)cc(O)c5[C@H]2c2ccc(O)cc2)[C@H](c2ccc(O)cc2)O6)[C@H](c2ccc(O)cc2)c2c(O)cc(O)cc2[C@H]4[C@H](c2ccc(O)cc2)O3)[C@H](O)[C@@H](O)[C@@H]1O` [VATALBINOSIDE A], the outcome in experiment [1] was inactive. The results for the IC50 in experiment [2] and in experiment [3] were 12.5 µM and 4.5 µM, respectively.

For `Oc1ccc([C@@H]2c3c(O)cc(O)cc3[C@@H]3c4c(cc(O)c5c4[C@@H]2[C@H](c2ccc(O)cc2)[C@H]5c2cc(O)cc4c2[C@@H](c2cc(O)cc(O)c2)[C@H](c2ccc(O)cc2)O4)O[C@H]3c2ccc(O)cc2)cc1` [Vaticanol B], the IC50 in experiment [2] worked out at 9.9 µM; in experiment [3] it was 3.3 µM.
